Results pooled from the literature.
Lines come from different studies, so protocols differ.
Target: Mitogen-activated protein kinase 10 (MAPK10, Homo sapiens, UniProt P53779)

CS(=O)(=O)NCC[C@H](NC(=O)c1cncc2c1cnn2-c1ccc(F)cc1)c1ccnc(S(C)(=O)=O)c1
remaining binding (cell-free assay; competition with immobilised ligand; 1 µM): 100%

O=C(NCC1CCOCC1)c1n[nH]cc1NC(=O)c1c(F)cccc1F
remaining binding (binding; competition with immobilised ligand; 1 µM): 31%

COC(=O)Nc1nc2ccc(C(=O)c3ccccc3)cc2[nH]1
remaining binding (cell-free assay; competition with immobilised ligand; 10 µM): 3%

Cc1noc([C@H]2C[C@@H](c3ccc(C(F)(F)F)cc3)CN(C(=O)N3CCS(=O)(=O)C3)C2)n1
remaining binding (cell-free assay; competition with immobilised ligand; 1 µM): 88%

CN(CCCC(F)(F)F)c1nccc(-c2cnn3ncccc23)n1
remaining binding (binding; 1 µM): 97%

Cc1nc(N2CC[C@@H](O)C2)ncc1-c1cc(C(F)(F)F)cc2[nH]ncc12
remaining binding (binding; competition with immobilised ligand; 1 µM): 72%

CCN1CCN(Cc2ccc(C(=O)Nc3ccc(C)c(Oc4ccc5c(c4)CC(=O)N5)c3)cc2C(F)(F)F)CC1
remaining binding (binding; competition with immobilised ligand; 1 µM): 81%

O=C(NCCCN1CCOCC1)c1ccc(Nc2nccc(-c3cc4ccccc4s3)n2)cc1
remaining binding (binding; competition with immobilised ligand; 1 µM): 15%

COc1ccnn2ncc(-c3ccnc(N(C)C)n3)c12
remaining binding (binding; 1 µM): 80%

C[C@@H]1CN(c2ccc3ncc(-c4ccc5[nH]nc(C6CC6)c5c4)n3n2)C[C@H](C)O1
remaining binding (binding; competition with immobilised ligand; 50 nM): 85%

Cc1cnn2ncc(-c3ccnc(N(C)C)n3)c2c1
remaining binding (binding; 1 µM): 71%

O=C(N[C@H]1CCCCC/C=C\C2C[C@@]2(C(=O)O)NC(=O)[C@@H]2C[C@@H](Oc3ccncc3)CN2C1=O)OC1CCCC1 (stereo partly drawn)
remaining binding (binding; competition with immobilised ligand; 1 µM): 81%

COc1cnc(Nc2cccc(S(N)(=O)=O)c2)nc1N1CCN(c2ccccc2)C(=O)C1
remaining binding (binding; competition with immobilised ligand; 1 µM): 63%

c1cnn2ncc(-c3ccnc(N4CCC45COC5)n3)c2c1
remaining binding (binding; 1 µM): 27%

O=C(c1ccc(Nc2nccc(-c3cc4ccccc4s3)n2)cc1)N1CCC(N2CCCC2)CC1
remaining binding (binding; competition with immobilised ligand; 1 µM): 12%

O=C(N1CCS(=O)(=O)CC1)N1C[C@H](c2ccc(OC(F)(F)F)cc2)C[C@H](c2nc(C3CC3)no2)C1
remaining binding (cell-free assay; competition with immobilised ligand; 1 µM): 79%

CNC(=O)[C@@H]1CC[C@@H](n2c(-c3ccc4cnccc4c3)nc3ccc(C(=O)NCc4cccc(C(N)=O)c4)cc32)C1
remaining binding (binding; competition with immobilised ligand; 1 µM): 84%

C[C@H]1CCN(c2nccc(-c3cnn4ncccc34)n2)C1
remaining binding (binding; 1 µM): 32%

CCC(=N\O)/C(C)=C/c1ccc(F)cc1
remaining binding (cell-free assay; competition with immobilised ligand; 1 µM): 100%

N[C@H]1CCN(c2nccc(-c3cnn4ncccc34)n2)C1
remaining binding (binding; 1 µM): 60%

Nc1ncc2c(n1)-c1c([nH]c3ccc(C#CC4CC4)cc13)CCCC2
remaining binding (binding; competition with immobilised ligand; 1 µM): 76%

O=C(NCCCN1CCOCC1)c1ccc(Nc2ncc(Cl)c(-c3ccc(Cl)s3)n2)cc1
remaining binding (binding; competition with immobilised ligand; 1 µM): 4.7%

F[C@@H]1CCN(c2nccc(-c3cnn4ncccc34)n2)C1
remaining binding (binding; 1 µM): 87%

CCOCCn1cc(C(=O)Nc2ccc(-n3nc(-c4cccnc4)cc3C(F)(F)F)cn2)ccc1=O
remaining binding (cell-free assay; competition with immobilised ligand; 1 µM): 100%
